Measured values taken from ChEMBL document CHEMBL1139833, “Synthesis and metabotropic glutamate receptor activity of S-oxidized variants of (-)-4-amino-2-thiabicyclo-[3.1.0]hexane-4,6-dicarboxylate: identification of potent, selective, and orally bioavailable agonists for mGlu2/3 receptors” (J Med Chem, 2007).
Active and inactive are the calls of the source. No cut-off for these calls is given here.

What was measured:
[1] = target: Metabotropic glutamate receptor 8 (Homo sapiens, UniProt O00222); experiment: Agonist activity at human mGluR8 assessed as effect on cAMP production in RGT cells; format: functional, cell-based
In short: (§1)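 cAMP second-messenger responses measured in RGT cells. These are non-neuronal AV12-664 cells coexpressing the glutamate transporter GLAST, to minimize glutamate activity, plus the recombinant human receptor (mGlu2, mGlu3 or mGlu8). Agonist EC50 determined.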

[2] = target: T1, Metabotropic glutamate receptor 3 (Homo sapiens, UniProt Q14832); experiment: Displacement of [3H]LY341495 from human recombinant mGluR3 in RGT cells; format: cell-based
In short: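 Radioligand binding on membranes carrying recombinant human mGlu2 or mGlu3, displacing the antagonist [3H]LY341495. Ki was calculated from IC50 by the Cheng-Prusoff equation. Values are the mean of at least three separate experiments.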

[3] = target: T2, Metabotropic glutamate receptor 2 (Homo sapiens, UniProt Q14416); experiment: Agonist activity at human mGluR2 assessed as effect on cAMP production in RGT cells; format: functional, cell-based; in short: as §1
[4] = target: T2, Metabotropic glutamate receptor 2; experiment: Displacement of [3H]LY341495 from human recombinant mGluR2 in RGT cells; format: cell-based
[5] = target: T1, Metabotropic glutamate receptor 3; experiment: Agonist activity at human mGluR3 assessed as effect on cAMP production in RGT cells; format: functional, cell-based; in short: as §1
[6] = target: Metabotropic glutamate receptor 4 (Homo sapiens) (UniProt Q14833); experiment: Agonist activity at human mGluR4a assessed as effect on cAMP production in RGT cells upto 100 uM; format: functional, cell-based
In short: (§2)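 Compounds were tested at concentrations up to 100 µM for agonist or antagonist effects. Assays used RGT cells, which are AV12-664 cells coexpressing GLAST and recombinant human mGlu1a, mGlu5a, mGlu4a or mGlu7a.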

[7] = target: Metabotropic glutamate receptor 1 (Homo sapiens) (UniProt Q13255); experiment: Antagonist activity against human mGluR1a assessed as effect on cAMP production in RGT cells upto 100 uM; format: functional, cell-based; in short: as §2
[8] = target: Metabotropic glutamate receptor 7 (Homo sapiens) (UniProt Q14831); experiment: Agonist activity at human mGluR7a assessed as effect on cAMP production in RGT cells upto 100 uM; format: functional, cell-based; in short: as §2
[9] = target: Metabotropic glutamate receptor 5 (Homo sapiens) (UniProt P41594); experiment: Antagonist activity against human mGluR5a assessed as effect on cAMP production in RGT cells upto 100 uM; format: functional, cell-based; in short: as §2
[10] = target: Metabotropic glutamate receptor 4 (Homo sapiens) (UniProt Q14833); experiment: Antagonist activity against human mGluR4a assessed as effect on cAMP production in RGT cells upto 100 uM; format: functional, cell-based; in short: as §2
[11] = target: Metabotropic glutamate receptor 1 (Homo sapiens) (UniProt Q13255); experiment: Agonist activity at human mGluR1a assessed as effect on cAMP production in RGT cells upto 100 uM; format: functional, cell-based; in short: as §2
[12] = target: Metabotropic glutamate receptor 5 (Homo sapiens) (UniProt P41594); experiment: Agonist activity at human mGluR5a assessed as effect on cAMP production in RGT cells upto 100 uM; format: functional, cell-based; in short: as §2
[13] = target: Metabotropic glutamate receptor 7 (Homo sapiens) (UniProt Q14831); experiment: Antagonist activity against human mGluR7a assessed as effect on cAMP production in RGT cells upto 100 uM; format: functional, cell-based; in short: as §2
[14] = system: Rattus norvegicus; experiment: Plasma concentration in Fischer 344 rat at 10 mg/kg, po after 6 hrs; format: ADME, organism-based; set-up: dose 10 mg/kg, route oral; details: in vivo
In short: (§3)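 Plasma levels in fasted male Fischer 344 rats after a 10 mg/kg oral dose in pH 7 water (NaOH), quantified by positive-ion electrospray LC/MS/MS. Main protocol sampled at 0.08/0.25–24 h, n=3 rats per time point. A variant oral-only arm used n=6 rats with samples at 0.5, 1, 2, 3, 4 and 6 h.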

[15] = system: Rattus norvegicus; experiment: (§4) Tmax in Fischer 344 rat at 10 mg/kg, po; format: ADME, organism-based; set-up: dose 10 mg/kg, route oral; details: rat, in vivo
In short: (§5)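 Male Fischer 344 rats fasted overnight, food returned 4 h post dose, water ad libitum. Doses were in water brought to pH 7 with NaOH, given i.v. (2.5 or 10 mg/kg) or p.o. (10 mg/kg). Nine rats per dose group, three per time point, with blood taken over 0.08–24 h. Plasma measured by LC/MS/MS.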

[16] = system: Rattus norvegicus; experiment: Plasma concentration in Fischer 344 rat at 10 mg/kg, po after 1 hrs; format: ADME, organism-based; set-up: dose 10 mg/kg, route oral; details: in vivo; in short: as §3
[17] = system: Rattus norvegicus; experiment: (§6) AUC (0-24h) in Fischer 344 rat at 10 mg/kg, po; format: ADME, organism-based, Plasma; set-up: time < 24 hr, dose 10 mg/kg, route oral; details: rat, in vivo, 24 h; in short: as §5
[18] = system: Rattus norvegicus; experiment: Plasma concentration in Fischer 344 rat at 10 mg/kg, po after 0.5 hrs; format: ADME, organism-based; set-up: dose 10 mg/kg, route oral; details: in vivo; in short: as §3
[19] = system: Rattus norvegicus; experiment: Plasma concentration in Fischer 344 rat at 10 mg/kg, po after 3 hrs; format: ADME, organism-based; set-up: dose 10 mg/kg, route oral; details: in vivo; in short: as §3
[20] = system: Rattus norvegicus; experiment: Cmax in Fischer 344 rat at 10 mg/kg, po; format: ADME, organism-based; set-up: dose 10 mg/kg, route oral; details: in vivo; in short: as §5
[21] = system: Rattus norvegicus; experiment: Plasma concentration in Fischer 344 rat at 10 mg/kg, po after 2 hrs; format: ADME, organism-based; set-up: dose 10 mg/kg, route oral; details: in vivo; in short: as §3
[22] = system: Rattus norvegicus; experiment: Plasma concentration in Fischer 344 rat at 10 mg/kg, po after 4 hrs; format: ADME, organism-based; set-up: dose 10 mg/kg, route oral; details: in vivo; in short: as §3
[23] = Plasma concentration in Fischer 344 rat after 8 hrs; format: ADME, organism-based; in short: as §3
[24] = as §4; format: ADME, organism-based; set-up: dose 10 mg/kg, route oral; details: Fischer 344, rat, in vivo; in short: as §5
[25] = system: Rattus norvegicus; experiment: AUC (0-24h) in Fischer 344 rat at 10 mg/kg, po; details: in vivo
[26] = Plasma concentration in Fischer 344 rat after 3 hrs; format: ADME, organism-based; in short: as §3
[27] = AUC (0-24h) in Fischer 344 rat at 2.5 mg/kg, iv; format: ADME, organism-based; set-up: time < 24 hr, dose 2.5 mg/kg, route intravenous; details: plasma; in short: as §5
[28] = Tmax in Fischer 344 rat at 2.5 mg/kg, iv; format: ADME, organism-based; set-up: dose 2.5 mg/kg, route intravenous; details: in vivo; in short: as §5
[29] = system: Rattus norvegicus; experiment: Cmax in Fischer 344 rat at 2.5 mg/kg, iv; format: ADME, organism-based; set-up: dose 2.5 mg/kg, route intravenous; details: in vivo; in short: as §5
[30] = as §6; format: ADME, organism-based, Plasma; set-up: time < 24 hr, dose 10 mg/kg, route oral; details: Fischer 344, rat, plasma; in short: as §5
[31] = system: Rattus norvegicus; experiment: Inhibition of PCP-induced ambulations in Sprague-Dawley rat after oral administration; format: functional
In short: (§7)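 Male Sprague-Dawley rats (225-274 g) fasted 12-18 h and habituated 30 min to the test cage. Test drug or vehicle was given orally 2 h before PCP (5 mg/kg s.c.) or 0.9% NaCl. Horizontal photobeam breaks were counted over 60 min, n=8-13 per group.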

[32] = system: Rattus norvegicus; experiment: Reduction of PCP-induced ambulations in Sprague-Dawley rat at 10 mg/kg, po; format: functional; set-up: scale not given: the % may be the effect or the level left; in short: as §7
[33] = system: Rattus norvegicus; experiment: Reduction of PCP-induced ambulations in Sprague-Dawley rat at 3 mg/kg, po; format: functional; set-up: scale not given: the % may be the effect or the level left; in short: as §7
[34] = Plasma concentration in Fischer 344 rat after 1 hr; format: ADME, organism-based; in short: as §3
[35] = Oral bioavailability in Fischer 344 rat at 10 mg/kg, po; format: ADME, organism-based; details: in vivo; in short: as §5

Metabotropic glutamate receptor 5 (Homo sapiens), sequence (P41594 21-1212 limits assumed): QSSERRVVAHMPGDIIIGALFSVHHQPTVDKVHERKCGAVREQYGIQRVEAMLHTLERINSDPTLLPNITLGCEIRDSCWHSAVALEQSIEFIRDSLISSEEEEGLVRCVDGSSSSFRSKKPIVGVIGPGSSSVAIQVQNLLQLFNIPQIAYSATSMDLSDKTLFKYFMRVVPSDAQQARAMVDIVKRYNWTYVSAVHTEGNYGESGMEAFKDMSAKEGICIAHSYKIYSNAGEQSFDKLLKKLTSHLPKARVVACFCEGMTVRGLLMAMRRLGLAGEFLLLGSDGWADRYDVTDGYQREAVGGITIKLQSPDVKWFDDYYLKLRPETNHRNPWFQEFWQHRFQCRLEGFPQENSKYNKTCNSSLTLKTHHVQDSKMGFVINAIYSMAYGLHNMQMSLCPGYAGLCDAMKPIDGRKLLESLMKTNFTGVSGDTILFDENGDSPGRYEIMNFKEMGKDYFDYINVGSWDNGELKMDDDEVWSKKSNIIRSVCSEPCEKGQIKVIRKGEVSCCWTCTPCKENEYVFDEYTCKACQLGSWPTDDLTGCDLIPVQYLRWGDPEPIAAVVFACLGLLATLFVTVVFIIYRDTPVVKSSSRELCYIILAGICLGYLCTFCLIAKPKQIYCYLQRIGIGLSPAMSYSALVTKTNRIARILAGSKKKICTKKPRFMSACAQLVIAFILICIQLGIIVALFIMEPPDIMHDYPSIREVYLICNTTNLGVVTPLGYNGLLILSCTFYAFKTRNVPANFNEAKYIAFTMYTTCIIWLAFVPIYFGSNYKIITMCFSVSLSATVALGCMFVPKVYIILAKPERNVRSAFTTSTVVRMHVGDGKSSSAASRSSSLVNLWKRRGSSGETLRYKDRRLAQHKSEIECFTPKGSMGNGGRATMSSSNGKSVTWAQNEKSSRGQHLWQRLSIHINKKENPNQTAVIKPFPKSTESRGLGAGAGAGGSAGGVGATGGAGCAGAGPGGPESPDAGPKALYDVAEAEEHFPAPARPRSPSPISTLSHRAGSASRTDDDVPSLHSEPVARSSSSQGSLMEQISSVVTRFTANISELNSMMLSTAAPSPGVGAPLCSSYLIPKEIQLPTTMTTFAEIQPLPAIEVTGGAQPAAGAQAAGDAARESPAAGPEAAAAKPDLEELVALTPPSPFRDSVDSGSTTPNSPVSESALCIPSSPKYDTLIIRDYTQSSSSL
Metabotropic glutamate receptor 1 (Homo sapiens), sequence (Q13255 19-1194 limits assumed): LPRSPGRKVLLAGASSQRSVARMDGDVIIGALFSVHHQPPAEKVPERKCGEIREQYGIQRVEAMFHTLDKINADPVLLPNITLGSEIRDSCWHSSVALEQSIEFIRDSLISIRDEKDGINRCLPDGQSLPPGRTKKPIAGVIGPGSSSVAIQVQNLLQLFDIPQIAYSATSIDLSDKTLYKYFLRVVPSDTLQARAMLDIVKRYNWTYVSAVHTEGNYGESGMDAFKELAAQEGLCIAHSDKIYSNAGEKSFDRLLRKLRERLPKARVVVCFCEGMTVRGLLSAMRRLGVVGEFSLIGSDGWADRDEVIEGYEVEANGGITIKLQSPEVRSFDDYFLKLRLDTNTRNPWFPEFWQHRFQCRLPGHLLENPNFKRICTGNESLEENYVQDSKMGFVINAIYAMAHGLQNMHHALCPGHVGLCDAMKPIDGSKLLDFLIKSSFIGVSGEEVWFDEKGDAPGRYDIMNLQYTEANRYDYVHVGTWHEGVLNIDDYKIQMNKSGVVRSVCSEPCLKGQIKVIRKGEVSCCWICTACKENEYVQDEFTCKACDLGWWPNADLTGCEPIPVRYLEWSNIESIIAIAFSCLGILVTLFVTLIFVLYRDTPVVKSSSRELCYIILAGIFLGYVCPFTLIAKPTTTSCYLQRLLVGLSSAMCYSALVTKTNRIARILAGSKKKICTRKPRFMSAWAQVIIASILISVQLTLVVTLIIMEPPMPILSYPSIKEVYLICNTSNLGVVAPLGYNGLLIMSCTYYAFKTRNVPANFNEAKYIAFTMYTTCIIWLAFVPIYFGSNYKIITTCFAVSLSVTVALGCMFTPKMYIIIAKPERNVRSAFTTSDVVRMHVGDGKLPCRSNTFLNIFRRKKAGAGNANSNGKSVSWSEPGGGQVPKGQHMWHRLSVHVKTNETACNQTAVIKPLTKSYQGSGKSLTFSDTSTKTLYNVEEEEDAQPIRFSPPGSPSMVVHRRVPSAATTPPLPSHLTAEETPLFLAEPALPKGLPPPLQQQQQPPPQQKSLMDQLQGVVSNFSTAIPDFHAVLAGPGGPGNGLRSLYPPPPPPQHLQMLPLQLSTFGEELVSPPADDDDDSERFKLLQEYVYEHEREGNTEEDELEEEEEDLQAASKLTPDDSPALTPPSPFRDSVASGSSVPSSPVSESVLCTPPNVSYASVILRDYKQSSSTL
T2 sequence (Q14416 whole entry): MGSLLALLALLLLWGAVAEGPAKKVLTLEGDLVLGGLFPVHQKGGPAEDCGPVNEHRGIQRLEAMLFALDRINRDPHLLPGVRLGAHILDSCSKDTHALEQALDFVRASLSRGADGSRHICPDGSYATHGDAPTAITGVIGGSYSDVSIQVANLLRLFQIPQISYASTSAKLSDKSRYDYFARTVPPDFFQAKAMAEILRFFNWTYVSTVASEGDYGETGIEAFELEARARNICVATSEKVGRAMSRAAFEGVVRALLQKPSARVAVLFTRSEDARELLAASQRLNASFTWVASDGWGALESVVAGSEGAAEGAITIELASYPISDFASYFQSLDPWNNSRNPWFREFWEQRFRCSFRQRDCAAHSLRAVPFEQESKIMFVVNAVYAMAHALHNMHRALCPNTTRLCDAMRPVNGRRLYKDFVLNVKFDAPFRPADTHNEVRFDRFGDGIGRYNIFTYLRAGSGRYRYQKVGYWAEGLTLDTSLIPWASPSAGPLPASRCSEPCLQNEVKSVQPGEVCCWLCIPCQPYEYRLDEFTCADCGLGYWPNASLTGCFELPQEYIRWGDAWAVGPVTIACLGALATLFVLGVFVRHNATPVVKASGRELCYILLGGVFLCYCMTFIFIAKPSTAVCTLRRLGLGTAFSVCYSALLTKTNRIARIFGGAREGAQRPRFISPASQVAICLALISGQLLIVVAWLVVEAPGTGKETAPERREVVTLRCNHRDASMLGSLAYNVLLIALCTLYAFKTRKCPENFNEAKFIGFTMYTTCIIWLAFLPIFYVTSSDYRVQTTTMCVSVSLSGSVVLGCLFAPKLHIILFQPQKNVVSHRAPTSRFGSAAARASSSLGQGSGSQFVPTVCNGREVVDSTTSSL
Metabotropic glutamate receptor 4 (Homo sapiens), sequence (Q14833 whole entry): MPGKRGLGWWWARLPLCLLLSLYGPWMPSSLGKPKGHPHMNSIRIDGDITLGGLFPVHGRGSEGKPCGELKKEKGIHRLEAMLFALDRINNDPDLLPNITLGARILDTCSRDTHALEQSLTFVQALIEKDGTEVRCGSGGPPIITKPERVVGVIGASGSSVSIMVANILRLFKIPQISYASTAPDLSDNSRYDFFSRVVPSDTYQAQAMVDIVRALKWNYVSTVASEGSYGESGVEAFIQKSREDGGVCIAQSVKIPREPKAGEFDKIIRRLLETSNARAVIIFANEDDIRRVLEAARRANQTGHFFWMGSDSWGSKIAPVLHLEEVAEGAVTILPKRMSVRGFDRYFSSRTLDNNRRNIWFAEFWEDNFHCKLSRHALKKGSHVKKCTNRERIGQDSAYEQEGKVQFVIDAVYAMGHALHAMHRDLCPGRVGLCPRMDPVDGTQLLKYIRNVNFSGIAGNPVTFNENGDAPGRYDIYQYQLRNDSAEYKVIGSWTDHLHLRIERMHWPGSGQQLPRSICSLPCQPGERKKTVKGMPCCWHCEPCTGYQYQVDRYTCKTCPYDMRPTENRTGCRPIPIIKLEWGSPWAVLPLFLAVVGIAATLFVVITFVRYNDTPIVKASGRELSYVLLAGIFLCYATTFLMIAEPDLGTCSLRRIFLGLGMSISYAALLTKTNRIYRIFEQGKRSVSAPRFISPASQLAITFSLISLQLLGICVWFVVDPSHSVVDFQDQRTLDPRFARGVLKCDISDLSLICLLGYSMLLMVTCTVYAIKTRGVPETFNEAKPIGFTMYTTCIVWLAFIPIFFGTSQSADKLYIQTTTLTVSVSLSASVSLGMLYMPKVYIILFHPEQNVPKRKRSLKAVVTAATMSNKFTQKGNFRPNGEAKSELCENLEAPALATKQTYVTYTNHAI
Metabotropic glutamate receptor 7 (Homo sapiens), sequence (Q14831 whole entry): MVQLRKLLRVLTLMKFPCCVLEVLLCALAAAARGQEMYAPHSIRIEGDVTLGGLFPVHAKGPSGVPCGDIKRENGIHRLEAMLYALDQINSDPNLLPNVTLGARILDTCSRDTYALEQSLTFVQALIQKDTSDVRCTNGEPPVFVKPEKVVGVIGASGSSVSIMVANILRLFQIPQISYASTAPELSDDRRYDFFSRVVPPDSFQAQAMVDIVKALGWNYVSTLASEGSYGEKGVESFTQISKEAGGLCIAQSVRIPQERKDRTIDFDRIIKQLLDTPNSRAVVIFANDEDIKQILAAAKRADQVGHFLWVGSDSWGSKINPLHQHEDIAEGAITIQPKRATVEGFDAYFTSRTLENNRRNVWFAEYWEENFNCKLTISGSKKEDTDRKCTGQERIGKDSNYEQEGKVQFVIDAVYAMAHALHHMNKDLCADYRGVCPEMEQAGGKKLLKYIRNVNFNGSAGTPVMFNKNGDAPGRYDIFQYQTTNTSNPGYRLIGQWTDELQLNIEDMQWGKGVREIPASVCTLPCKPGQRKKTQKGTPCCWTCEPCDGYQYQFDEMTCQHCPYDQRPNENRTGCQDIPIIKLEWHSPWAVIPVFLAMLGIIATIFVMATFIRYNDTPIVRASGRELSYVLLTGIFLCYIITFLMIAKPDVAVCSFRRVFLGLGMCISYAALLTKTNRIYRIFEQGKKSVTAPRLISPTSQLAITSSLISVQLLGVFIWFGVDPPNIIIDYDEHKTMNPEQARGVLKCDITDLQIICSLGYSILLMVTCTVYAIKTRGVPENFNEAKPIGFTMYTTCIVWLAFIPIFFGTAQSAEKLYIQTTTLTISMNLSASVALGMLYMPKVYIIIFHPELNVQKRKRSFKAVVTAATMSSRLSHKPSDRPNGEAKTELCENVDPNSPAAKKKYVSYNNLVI

N[C@@]1(C(=O)O)C[S+]([O-])[C@H]2[C@H](C(=O)O)[C@H]21 (stereo in doubt; (-)-10) [listing 1 of 2 here]
EC50 [1]: > 100 µM | Ki [2]: 0.447 µM | EC50 [3]: 0.0181 µM | Ki [4]: 0.508 µM | EC50 [5]: 0.21 µM

N[C@@]1(C(=O)O)C[S+]([O-])[C@H]2[C@H](C(=O)O)[C@H]21 (stereo in doubt; (-)-10) [listing 2 of 2 here]
Activity [6]: inactive | Activity [7]: inactive | Activity [8]: inactive | Activity [9]: inactive | Activity [10]: inactive | Activity [11]: inactive | Activity [12]: inactive | Activity [13]: inactive

N[C@@]1(C(=O)O)C[S+]([O-])[C@H]2[C@H](C(=O)O)[C@H]21 (stereo in doubt; (-)-11) [listing 1 of 2 here]
Cp [14]: 71.8 ng/mL | Tmax [15]: 1 h | Cp [16]: 367 ng/mL | AUC [17]: 1100 ng·h/mL | Cp [18]: 325 ng/mL | Cp [19]: 229 ng/mL | Cmax [20]: 400 ng/mL | Cp [21]: 258 ng/mL | Cp [22]: 77 ng/mL

N[C@@]1(C(=O)O)C[S+]([O-])[C@H]2[C@H](C(=O)O)[C@H]21 (stereo in doubt; (-)-11) [listing 2 of 2 here]
Activity [7]: inactive | Activity [9]: inactive | Activity [10]: inactive | Activity [13]: inactive

N[C@@]1(C(=O)O)CS(=O)(=O)[C@H]2[C@H](C(=O)O)[C@H]21 [LY404039]
concentration at 8 h [23]: < 10 ng/mL | Activity [6]: inactive | Activity [7]: inactive | EC50 [1]: 47.8 µM | Ki [2]: 0.092 µM | Activity [8]: inactive | EC50 [3]: 0.0234 µM | Tmax [24]: 1 h | AUC [25]: 7.2 µg/mL | Activity [9]: inactive | concentration at 3 h [26]: > 500 ng/mL | AUC(0-t) at 24 h [27]: 2900 ng·h/mL | Activity [10]: inactive | Activity [11]: inactive | Tmax [28]: 0 h | EC50 [5]: 0.048 µM | Cmax [29]: 7500 ng/mL | AUC(0-t) at 24 h [30]: 7200 ng·h/mL | ED50 [31]: 2.5 mg/kg | Activity [32]: 91% | Activity [33]: 91% | Cmax [20]: 4000 ng/mL | concentration at 1 h [34]: 4000 ng/mL | bioavailability [35]: 63% | Activity [12]: inactive | Activity [13]: inactive
